Screens as filed in PubChem BioAssay.
This is a sample that favours compounds with a hit; in the whole collection about 2.1% have one here.
TRPML3 ag: agonists of human TRPML3 channel. HEK293 TRPML3-YFP, Fluo-8 calcium fluorescence; 100% = the carbachol control signal. AID 1448. Q8TDD5. 0.29% of 220,000 active. activation, % at 3 µM;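 active = activation above its plate's cutoff, the mean activation of the plate's test wells plus 3 SD, cut at about 12% in these data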;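 also: 0% = DMSO only wells and 100% = carbachol wells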
Target sequence (Q8TDD5 whole entry, looked up): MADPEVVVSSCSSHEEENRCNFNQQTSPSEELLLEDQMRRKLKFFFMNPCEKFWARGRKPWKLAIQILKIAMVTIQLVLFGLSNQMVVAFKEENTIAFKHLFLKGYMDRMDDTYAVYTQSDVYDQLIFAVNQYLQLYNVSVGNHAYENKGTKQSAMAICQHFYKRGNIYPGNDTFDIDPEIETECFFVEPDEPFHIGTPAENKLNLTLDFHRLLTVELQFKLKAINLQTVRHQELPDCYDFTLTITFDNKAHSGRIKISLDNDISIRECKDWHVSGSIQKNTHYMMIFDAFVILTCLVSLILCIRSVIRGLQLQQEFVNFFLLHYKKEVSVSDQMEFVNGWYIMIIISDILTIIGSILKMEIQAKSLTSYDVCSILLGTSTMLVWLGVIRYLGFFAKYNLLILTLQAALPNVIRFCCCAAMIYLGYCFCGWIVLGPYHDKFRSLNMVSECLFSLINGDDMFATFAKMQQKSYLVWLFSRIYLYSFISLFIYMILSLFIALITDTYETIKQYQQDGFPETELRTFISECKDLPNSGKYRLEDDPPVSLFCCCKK
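Test system: TRPML3-YFP stable HEK293 cells. Doses: single point at 3 µM. Incubation: dye loading 1 h 37 °C then 30 min ambient, 125 s read. Signal: Fluo-8 calcium dye fluorescence, ex 470-495, em 515-575 nm. Measure: percent activation from peak-to-basal fluorescence ratio, scaled between DMSO and carbachol.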
CRFR2-BP ag: agonists of human CRF-binding protein/CRF-R2 receptor complex; 0.46% of 350,000 active; activation, % at 13.2 µM; AID 588473; HEK293 CRF-R2/CRF-BP, calcium dye fluorescence (FLIPR); percent of saturating CRF peptide response;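 active = activation of at least 50%, plus an integration ratio under a set limit after plate pattern correction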;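 also: plate controls were neutral control wells without compound for no effect and CRF at EC100 for full effect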
VIM-2 inh: blocks Pseudomonas aeruginosa VIM-2 metallo-beta-lactamase | purified VIM-2, nitrocefin hydrolysis, epi-absorbance fluorescence | inhibition, % at 5.6 µM | 0.89% of 290,000 active | AID 1527;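 active = inhibition above the mean of all tested compounds plus 3 SD, cutoff set per screening run, cut at about 7.5% in these data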;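 also: red hydrolysis product quenches plate fluorescence so inhibitors raise well fluorescence; 0% = enzyme with DMSO and 100% = DMSO without enzyme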
TRPN1 ag: agonists of zebrafish TRPN1 channel; HEK293 zebrafish TRPN1-YFP, Fluo-8 calcium fluorescence; 100% = response to 87 µM carbachol; activation, % at 3 µM; 0.18% of 220,000 active;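 active = activation above its plate's cutoff, the mean activation of test wells on that plate plus 3 SD, cut at about 19% in these data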;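 also: 0% = DMSO alone and 100% = 87 µM carbachol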
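System: zebrafish TRPN1-YFP in HEK293 cells / Dosing: 3 µM single point / Timing: dye loading 1 h at 37 °C, then 30 min room temperature / Signal: Fluo-8 calcium fluorescence, excitation 470-495 nm, emission 515-575 nm / Read-out basis: percent activation from peak over basal fluorescence ratio, control-normalized / Control set: high carbachol 87 µM, low DMSO alone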
CRFBP-R2 block: CRF-BP/CRF-R2 complex antagonism | HEK293 CRF-R2/CRF-BP, CRF-induced calcium fluorescence | inhibition, % at 11.8 µM | 0.59% of 350,000 active | AID 588475;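 active = inhibition of the ligand-induced calcium signal above about 50% at the single tested concentration, limit read from the data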
IMP-1 inhibitor: blocks Pseudomonas aeruginosa IMP-1 metallo-beta-lactamase; purified IMP-1, nitrocefin hydrolysis, epi-absorbance fluorescence; inhibition, % at 5.6 µM; 0.45% of 290,000 active;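 active = inhibition above the mean plus 3 SD of all compounds in the same screening run, cut at about 4.5% in these data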;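 also: 0% = IMP-1 with DMSO and 100% = DMSO wells lacking enzyme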
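Assay system: purified recombinant IMP-1 beta-lactamase. Input: IMP-1 0.2 nM before substrate addition. Buffer or medium: Zinc- and detergent-supplemented HEPES buffer, pH 7.1. Schedule: 25 °C, 15 min preincubation, 25 min reaction. Signal: Epi-absorbance fluorescence, 480 nm excitation, 530 nm emission. Evaluation: percent inhibition from optical density relative to buffer-blank wells.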
An asterisk follows results filed as active; / = no result shown.

SMILES	TRPML3 ag	CRFR2-BP ag	VIM-2 inh	TRPN1 ag	CRFBP-R2 block	IMP-1 inhibitor
NC(=O)c1ccc(NCc2ccco2)c([N+](=O)[O-])c1	0	-5	-3	1	71*	-4
Fc1ccc(-n2c(-c3ccc4c(c3)OCO4)n[nH]c2=S)cc1Cl	0	-5	0	-1	1	-4
CC(C)(C)OC(=O)NC1CCN(S(=O)(=O)c2ccc3c(c2)OCCO3)CC1	/	-2	-2	/	1	-1
Cc1ccc(S(=O)(=O)N2CCC(C(=O)NCCC3=CCCCC3)CC2)c(C)c1	/	1	/	/	2	/
COc1cccc(COC(=O)C2CCN(S(=O)(=O)c3ccc(F)cc3)CC2)c1OC	/	0	/	/	-1	/
CN(C)c1ccc(/C=C/C(=O)c2c(O)c3ccccc3oc2=O)cc1	7	129*	6	13	-81	3
CC(C)C[C@H]1CN=C(Nc2ccccc2)N1CCc1ccc(F)cc1	/	110*	/	/	13	/
CCOc1ccc(CCNC(=O)c2cccc(S(=O)(=O)N3CCN(C(C)=O)CC3)c2)cc1OCC	/	1	/	/	-5	/
Cc1ccc(S(=O)(=O)Nc2cc(C(F)(F)F)ccc2N2CCOCC2)cc1	1	8	-5	2	-39	-2
COc1ccc(-c2n[nH]c(=S)n2Cc2ccccc2)cc1	/	1	9.2*	/	2	-2
CC(=O)Oc1ccc(N2C(=O)c3cccc4c([N+](=O)[O-])ccc(c34)C2=O)cc1	/	4	2	/	75*	-1
O=C1NC(=S)S/C1=C\c1coc2ccc(O)cc2c1=O	0	-1	-2	1	96*	-3
CCOc1cc(/C=C2\SC(=S)N(Nc3ccccc3)C2=O)ccc1O	16*	14	-3	22*	-7	-3
Cc1ccc(S(=O)(=O)N(C)C(C)CCc2ccco2)cc1 (centres undefined)	/	1	/	/	9	/
O=c1[nH][nH]cc1C=Nc1ccc(Cl)cc1	0	-1	-2	1	72*	-3
c1ccc2nc(-c3ccc(N4CCOCC4)cc3)ccc2c1	1	3	-2	0	2	-2
CC(C)(C)OC(=O)C[C@H]1C/C=C\C[C@H](CC(=O)N(CCO)Cc2ccccc2)C(=O)N2CCC[C@H]2COC1=O	/	-4	/	/	-8	/
Cc1cc(C)nc(NN2C(=O)/C(=C/c3ccccc3)SC2=S)n1	0	-1	1	0	-7	-1
COC(=O)C1=CO[C@@H](O[C@@H]2O[C@H](CO)[C@@H](O)[C@H](O)[C@H]2O)C2C1C=C[C@@]2(O)CO (some centres undefined)	/	0	/	/	2	/
COc1ccc(NC(=O)/C(Cl)=C(/Cl)S(=O)Cc2ccc(Cl)cc2)cn1 (centres undefined)	2	88*	-2	5	-53	-4
CC(=O)N1CCc2c(sc(NC(=O)c3ccc([N+](=O)[O-])o3)c2C#N)C1	0	-3	-3	-1	11	-2
CN1CCN(c2nc(-c3cccc([N+](=O)[O-])c3)nc3ccccc23)CC1	/	1	8.6*	/	-53	1
CC(C)C[C@@H](CN1C(N)=NC[C@@H]1C)NC(=O)CC12CC3CC(CC(C3)C1)C2	/	-1	/	/	9	/
CCC1CCCCN1CCCNC(=O)c1cn(C)c2ccc(S(=O)(=O)N(C)C3CCCCC3)cc2c1=O (centres undefined)	/	1	1	/	56*	-2
COc1cccc(S(=O)(=O)Nc2ccc3c(c2)[C@H]2C[C@H](CC(=O)N[C@@H](C)c4ccccc4)O[C@H](CO)[C@H]2O3)c1	/	4	/	/	33	/
CC(=O)c1c(-c2ccccc2)c2cc(Cl)ccc2n(C)c1=O	/	1	-1	/	13	-4
CNC(=O)c1sc(N2N=C3/C(=C\c4ccccc4)CCCC3C2c2ccccc2)nc1C (centres undefined)	/	43	/	/	-38	/
O=c1oc2c(O)cccc2cc1-c1nc2ccccc2[nH]1	/	184*	6	/	-105	7.2*
COc1ccc(-c2coc3c(C)c4oc(=O)c(CCC(=O)O)c(C)c4cc23)cc1	/	-2	11*	/	-8	-1
